Measured values as given in publication PMC13170702 (Nuclear medicine and biology, 2025).

Experiment: organ radiation dose estimates, OLINDA 2.0, ICRP-103
Assay type: in vivo, human
Procedure, shortened: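 Whole-body PET-MR ran as nine scans to 214 min. Organ VOIs were drawn in AMIDE, giving decay-corrected %IA per VOI; remainder = whole body minus measured organs. TIACs came from the EXM exponential model (OLINDA 1.1). Per-participant organ doses were computed in OLINDA 2.0 with 73 kg adult male or 60 kg female models. Effective dose (mSv) = organ absorbed doses × ICRP-103 tissue weighting factors.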

## COC(=O)[C@@H](N)CC(=O)Nc1ccc2c(c1)Cc1cc([18F])ccc1-2 [[^18F]RP-115, methyl N^4-(7-[^18F]fluoro-9H-fluoren-2-yl)asparaginate]
F1 (189 MBq)
  Effective dose (whole body): 4.54 mSv
  Estimated absorbed dose, Adrenals: 5.94 mGy
  Estimated absorbed dose, Brain: 3.21 mGy
  Estimated absorbed dose, Breasts: 1.71 mGy
  Estimated absorbed dose, Colon, left: 2.85 mGy
  Estimated absorbed dose, Colon, right: 2.77 mGy
  Estimated absorbed dose, Esophagus: 2.98 mGy
  Estimated absorbed dose, Eyes: 1.59 mGy
  Estimated absorbed dose, Gallbladder wall: 5.09 mGy
  Estimated absorbed dose, Heart wall: 4.40 mGy
  Estimated absorbed dose, Kidneys: 32.6 mGy
  Estimated absorbed dose, Liver: 8.25 mGy
  Estimated absorbed dose, Lungs: 10.2 mGy
  Estimated absorbed dose, Osteogenic cells: 1.77 mGy
  Estimated absorbed dose, Ovaries: 2.77 mGy
  Estimated absorbed dose, Pancreas: 5.49 mGy
  Estimated absorbed dose, Rectum: 3.34 mGy
  Estimated absorbed dose, Red marrow: 2.26 mGy
  Estimated absorbed dose, Salivary glands: 1.69 mGy
  Estimated absorbed dose, Small intestine: 7.43 mGy
  Estimated absorbed dose, Spleen: 10.1 mGy
  Estimated absorbed dose, Stomach wall: 3.08 mGy
  Estimated absorbed dose, Thymus: 7.59 mGy
  Estimated absorbed dose, Thyroid: 2.36 mGy
  Estimated absorbed dose, Urinary bladder wall: 16.2 mGy
  Estimated absorbed dose, Uterus: 4.55 mGy
F2, no voiding (355 MBq)
  Effective dose (whole body): 9.27 mSv
  Estimated absorbed dose, Adrenals: 11.7 mGy
  Estimated absorbed dose, Brain: 5.33 mGy
  Estimated absorbed dose, Breasts: 2.78 mGy
  Estimated absorbed dose, Colon, left: 4.83 mGy
  Estimated absorbed dose, Colon, right: 4.76 mGy
  Estimated absorbed dose, Esophagus: 5.40 mGy
  Estimated absorbed dose, Eyes: 2.43 mGy
  Estimated absorbed dose, Gallbladder wall: 9.31 mGy
  Estimated absorbed dose, Heart wall: 6.93 mGy
  Estimated absorbed dose, Kidneys: 93.4 mGy
  Estimated absorbed dose, Liver: 15.5 mGy
  Estimated absorbed dose, Lungs: 21.1 mGy
  Estimated absorbed dose, Osteogenic cells: 2.97 mGy
  Estimated absorbed dose, Ovaries: 5.90 mGy
  Estimated absorbed dose, Pancreas: 7.60 mGy
  Estimated absorbed dose, Rectum: 7.07 mGy
  Estimated absorbed dose, Red marrow: 4.01 mGy
  Estimated absorbed dose, Salivary glands: 2.62 mGy
  Estimated absorbed dose, Small intestine: 9.87 mGy
  Estimated absorbed dose, Spleen: 7.49 mGy
  Estimated absorbed dose, Stomach wall: 5.08 mGy
  Estimated absorbed dose, Thymus: 8.99 mGy
  Estimated absorbed dose, Thyroid: 17.5 mGy
  Estimated absorbed dose, Urinary bladder wall: 28.7 mGy
  Estimated absorbed dose, Uterus: 47.6 mGy
F3 (117 MBq)
  Effective dose (whole body): 2.27 mSv
  Estimated absorbed dose, Adrenals: 3.65 mGy
  Estimated absorbed dose, Brain: 1.52 mGy
  Estimated absorbed dose, Breasts: 1.09 mGy
  Estimated absorbed dose, Colon, left: 1.77 mGy
  Estimated absorbed dose, Colon, right: 1.81 mGy
  Estimated absorbed dose, Esophagus: 1.78 mGy
  Estimated absorbed dose, Eyes: 1.01 mGy
  Estimated absorbed dose, Gallbladder wall: 3.38 mGy
  Estimated absorbed dose, Heart wall: 2.27 mGy
  Estimated absorbed dose, Kidneys: 21.4 mGy
  Estimated absorbed dose, Liver: 6.07 mGy
  Estimated absorbed dose, Lungs: 4.63 mGy
  Estimated absorbed dose, Osteogenic cells: 1.11 mGy
  Estimated absorbed dose, Ovaries: 1.54 mGy
  Estimated absorbed dose, Pancreas: 2.79 mGy
  Estimated absorbed dose, Rectum: 1.46 mGy
  Estimated absorbed dose, Red marrow: 1.39 mGy
  Estimated absorbed dose, Salivary glands: 1.09 mGy
  Estimated absorbed dose, Small intestine: 3.98 mGy
  Estimated absorbed dose, Spleen: 3.58 mGy
  Estimated absorbed dose, Stomach wall: 1.87 mGy
  Estimated absorbed dose, Thymus: 2.50 mGy
  Estimated absorbed dose, Thyroid: 2.20 mGy
  Estimated absorbed dose, Urinary bladder wall: 1.54 mGy
  Estimated absorbed dose, Uterus: 3.86 mGy
F4 (167 MBq)
  Effective dose (whole body): 3.28 mSv
  Estimated absorbed dose, Adrenals: 4.53 mGy
  Estimated absorbed dose, Brain: 2.64 mGy
  Estimated absorbed dose, Breasts: 1.41 mGy
  Estimated absorbed dose, Colon, left: 2.41 mGy
  Estimated absorbed dose, Colon, right: 2.41 mGy
  Estimated absorbed dose, Esophagus: 2.41 mGy
  Estimated absorbed dose, Eyes: 1.33 mGy
  Estimated absorbed dose, Gallbladder wall: 3.61 mGy
  Estimated absorbed dose, Heart wall: 4.15 mGy
  Estimated absorbed dose, Kidneys: 28.1 mGy
  Estimated absorbed dose, Liver: 6.74 mGy
  Estimated absorbed dose, Lungs: 7.74 mGy
  Estimated absorbed dose, Osteogenic cells: 1.45 mGy
  Estimated absorbed dose, Ovaries: 2.17 mGy
  Estimated absorbed dose, Pancreas: 3.86 mGy
  Estimated absorbed dose, Rectum: 2.14 mGy
  Estimated absorbed dose, Red marrow: 1.84 mGy
  Estimated absorbed dose, Salivary glands: 1.41 mGy
  Estimated absorbed dose, Small intestine: 8.53 mGy
  Estimated absorbed dose, Spleen: 3.75 mGy
  Estimated absorbed dose, Stomach wall: 2.46 mGy
  Estimated absorbed dose, Thymus: 4.47 mGy
  Estimated absorbed dose, Thyroid: 2.53 mGy
  Estimated absorbed dose, Urinary bladder wall: 4.45 mGy
  Estimated absorbed dose, Uterus: 6.39 mGy
Female n=4, mean±SD
  Effective dose (whole body): 0.0223±0.0033 mSv/MBq
  Estimated dose, Adrenals: 0.0307±0.0025 mGy/MBq
  Estimated dose, Brain: 0.0152±0.0017 mGy/MBq
  Estimated dose, Breasts: 0.00866±0.00067 mGy/MBq
  Estimated dose, Esophagus: 0.0152±0.0006 mGy/MBq
  Estimated dose, Eyes: 0.00797±0.00081 mGy/MBq
  Estimated dose, Gallbladder wall: 0.0259±0.0031 mGy/MBq
  Estimated dose, Heart wall: 0.0218±0.0027 mGy/MBq
  Estimated dose, Kidneys: 0.197±0.045 mGy/MBq
  Estimated dose, Left colon: 0.0146±0.0007 mGy/MBq
  Estimated dose, Liver: 0.0449±0.0049 mGy/MBq
  Estimated dose, Lungs: 0.0499±0.0088 mGy/MBq
  Estimated dose, Osteogenic cells: 0.00899±0.00054 mGy/MBq
  Estimated dose, Ovaries: 0.0144±0.0017 mGy/MBq
  Estimated dose, Pancreas: 0.0244±0.0033 mGy/MBq
  Estimated dose, Rectum: 0.0157±0.0037 mGy/MBq
  Estimated dose, Red marrow: 0.0116±0.0005 mGy/MBq
  Estimated dose, Right colon: 0.0145±0.0009 mGy/MBq
  Estimated dose, Salivary Glands: 0.0085±0.0008 mGy/MBq
  Estimated dose, Small intestine: 0.0381±0.0098 mGy/MBq
  Estimated dose, Spleen: 0.0319±0.0150 mGy/MBq
  Estimated dose, Stomach wall: 0.0153±0.0010 mGy/MBq
  Estimated dose, Thymus: 0.0284±0.0082 mGy/MBq
